Screening data (PubChem BioAssay)
F508del corr = CFTR F508del correction in bronchial cells; activity (quench increase), % at 7.58 µM; AID 720511; CFBE cells, YFP halide quenching; stimulated with forskolin plus potentiator P3; % fluorescence drop versus neutral controls; hit rate 0.36% among 350,000;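 active = mean added fluorescence quench of at least 8% versus neutral control, with both replicates also reaching 8%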;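 note: cells transiently co-express mutant CFTR-F508del with the halide-sensitive YFP; corrector assay measuring rescue of mutant channel to the surface after 24 h compound exposure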
MC4R ag barr = activates human MC4R beta-arrestin recruitment; P32245; U2OS MC4R beta-arrestin complementation, luminescence; percent of melanotan II response, DMSO zero; activation, % at 8.9 µM; hit rate 0.98% among 360,000; AID 540308;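 active = activation above a per-plate cutoff, the mean activation of sample wells on that plate plus 3 SD, cut at about 8% in these data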
Target sequence (P32245 whole entry, looked up): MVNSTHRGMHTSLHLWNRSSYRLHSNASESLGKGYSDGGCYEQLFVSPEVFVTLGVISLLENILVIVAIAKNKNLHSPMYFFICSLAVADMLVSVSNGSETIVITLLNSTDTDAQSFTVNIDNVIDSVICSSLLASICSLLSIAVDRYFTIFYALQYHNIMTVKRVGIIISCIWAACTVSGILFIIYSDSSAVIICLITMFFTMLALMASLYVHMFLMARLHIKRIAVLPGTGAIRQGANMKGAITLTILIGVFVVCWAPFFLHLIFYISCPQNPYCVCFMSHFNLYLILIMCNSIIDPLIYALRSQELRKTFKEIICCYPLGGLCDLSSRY
MC4R antag cAMP = human MC4R antagonism in cAMP assay; P32245; MC4R-expressing cells, MTII-stimulated cAMP, LANCE TR-FRET; inhibition, % at 6.5 µM; hit rate 0.48% among 360,000; AID 540295;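 active = inhibition above its plate's cutoff, the mean of tested wells on that plate plus 3 SD, cut at about 29% in these data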
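Material: human MC4R-expressing U2OS cells. Probe or stimulus: Melanotan II challenge. Dosing: 6.5 µM single dose. Times: 30-min compound, 1-h challenge, 1-h detection, room temperature. Technique: TR-FRET with Eu-cAMP and labeled anti-cAMP, 671 nm. Replication: singlicate.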
SMARCA2 act = increases SMARCA2 function in MMTV reporter cells; MG213 cells, MMTV-luciferase reporter, dexamethasone, overnight; activation, % at 9.1 µM; hit rate 1% among 370,000; AID 652017; in the data active = activation above about 7.8%
Numbers stand for hits. Compounds with a hit are over-represented: about 2.1% of the library has one in this group of screens.

`O=C(Nc1ccc(Br)cc1F)c1ccc2nsnc2c1` gave F508del corr inactive, MC4R ag barr 8.8, MC4R antag cAMP inactive and SMARCA2 act inactive.
Screening COc1cccc(C(=O)NN/C(C)=C/C(=O)C(F)(F)C(F)(F)C(F)(F)F)c1 returned MC4R ag barr inactive, MC4R antag cAMP inactive and SMARCA2 act 9.5.
Screening Cc1ccc(-n2sc3ccccc3c2=O)cc1S(=O)(=O)N1CCCCC1 returned F508del corr inactive, MC4R ag barr inactive, MC4R antag cAMP 53 and SMARCA2 act inactive.
For CC1=C/C(=N\OS(=O)(=O)c2ccccc2)C(C(C)C)=CC1=O the results were MC4R ag barr 31 and MC4R antag cAMP 45.
Screening O=C(Nc1cccc(C2=NCCN2)c1)Nc1cccc(C2=NCCN2)c1 returned F508del corr 8.3, MC4R ag barr inactive, MC4R antag cAMP inactive and SMARCA2 act inactive.
For CCc1ccc2nc(N(CCCN(C)C)C(=O)c3ccc(S(=O)(=O)N4CCc5ccccc5C4)cc3)sc2c1 the results were F508del corr inactive, MC4R ag barr 20, MC4R antag cAMP inactive and SMARCA2 act inactive.
Screening Cc1ccc(S(=O)(=O)Nc2cc(C)cc(CCNC=O)c2C)cc1 returned F508del corr 9.6, MC4R ag barr inactive, MC4R antag cAMP inactive and SMARCA2 act inactive.
C[C@@H]1CN([C@@H](C)CO)C(=O)c2cc(NS(=O)(=O)c3ccc(Cl)cc3)ccc2O[C@H]1CN(C)CC1CCCCC1 was read as F508del corr inactive.
COc1ccc2nc(/N=C(\N)NC(=O)C(C)(C)C)nc(C)c2c1 was read as MC4R ag barr inactive, MC4R antag cAMP inactive and SMARCA2 act inactive.
For O=S(=O)(NCC1CCCO1)c1cc(Cl)ccc1Br (configuration not stated) the results were MC4R ag barr inactive, MC4R antag cAMP inactive and SMARCA2 act inactive.
For COc1ccc(S(=O)(=O)NCc2ccccn2)cc1NC(=O)c1ccccc1F the results were F508del corr 8.6, MC4R ag barr inactive, MC4R antag cAMP inactive and SMARCA2 act inactive.
Screening Cc1ccc2cc(C#N)c(SCC(=O)NNC(=O)Cc3ccccc3)nc2c1 returned MC4R ag barr inactive, MC4R antag cAMP inactive and SMARCA2 act inactive.
Screening COc1ccc(S(=O)(=O)Nc2cc3c(cc2C(C)=O)OCO3)cc1 returned F508del corr 12, MC4R ag barr inactive, MC4R antag cAMP inactive and SMARCA2 act inactive.
For COc1c2c(c(OC)c3c1c(=O)c1ccccc1n3C)OCO2 the results were F508del corr inactive, MC4R ag barr inactive, MC4R antag cAMP inactive and SMARCA2 act 7.9.
Screening O=C(C[C@@H]1CC[C@H]2[C@@H](COC[C@@H](O)CN2C(=O)c2ccncc2)O1)NCc1ccc(-c2ccccc2)cc1 returned F508del corr inactive.
Screening C[C@@H]1CN([C@H](C)CO)C(=O)c2cc(NC(=O)c3ccncc3)ccc2O[C@@H](C)CCCCO[C@H]1CN(C)C(=O)Nc1ccc(F)cc1 returned F508del corr inactive.
For CN(c1ccc(O)cc1)c1nc(-c2cccs2)cs1 the results were F508del corr 13, MC4R ag barr inactive, MC4R antag cAMP inactive and SMARCA2 act inactive.
Screening Cc1ccc(C)c(N2CCN(C(=O)COc3cc(=O)n(C)c4ccccc34)CC2)c1 returned MC4R ag barr inactive, MC4R antag cAMP inactive and SMARCA2 act inactive.
Screening COCCOC(=O)c1[nH]c2c(c1C)C(=O)CC(c1cccs1)C2 (configuration not stated) returned F508del corr 13, MC4R ag barr inactive, MC4R antag cAMP inactive and SMARCA2 act inactive.
Screening O=C(NCc1cccc(CNC(=O)C(=O)NCc2ccco2)c1)C(=O)NCc1ccco1 returned MC4R ag barr 9.6, MC4R antag cAMP inactive and SMARCA2 act inactive.
CN1CCN(C(=S)NC(=O)c2cccc([N+](=O)[O-])c2)CC1 was read as F508del corr inactive, MC4R ag barr inactive, MC4R antag cAMP inactive and SMARCA2 act inactive.
For Cc1cc(OCC(=O)Nc2ccncc2)ccc1Br the results were MC4R ag barr inactive, MC4R antag cAMP inactive and SMARCA2 act inactive.
Screening O=C(N[C@@H]1C=C[C@H](CC(=O)N2CCc3ccccc3C2)O[C@@H]1CO)C1CCOCC1 returned F508del corr inactive.
Screening OCCCNc1ncnc2c1cnn2-c1ccc(Cl)cc1 returned F508del corr inactive, MC4R ag barr inactive, MC4R antag cAMP inactive and SMARCA2 act inactive.
COc1ccc(CN(C)C[C@@H]2Oc3ccc(NC(=O)NC(C)C)cc3C(=O)N([C@H](C)CO)C[C@H]2C)cc1 was read as F508del corr inactive.
For O=C(c1cc(COc2c(F)cccc2F)on1)N1CCCCCC1 the results were F508del corr inactive, MC4R ag barr inactive, MC4R antag cAMP inactive and SMARCA2 act 7.9.
For N#Cc1cccc2c1-c1ccccc1/C2=N/NC(N)=S the results were MC4R ag barr 17 and MC4R antag cAMP inactive.
COC(=O)C1=C(C)N(Cc2ccccc2)C(=NCc2ccccc2)N[C@H]1c1cccc(C(F)(F)F)c1 was read as MC4R ag barr 16 and MC4R antag cAMP inactive.
N=C1/C(=C/c2cccn2Cc2ccc(Cl)cc2)C(=O)N=C2SC=CN12 was read as MC4R ag barr 9.4, MC4R antag cAMP inactive and SMARCA2 act inactive.
Cc1ccc(NC(=O)COC(=O)c2ccc(-n3nc(C)cc3C)cc2)c(F)c1 was read as F508del corr inactive, MC4R ag barr 8.6, MC4R antag cAMP inactive and SMARCA2 act inactive.
For COc1cccc(N2CCN(C(=O)c3cn(Cc4ccccc4)nc3-c3cccnc3)CC2)c1 the results were F508del corr 15, MC4R ag barr inactive, MC4R antag cAMP inactive and SMARCA2 act inactive.
Screening CCOc1ccc(CNC(=O)CCCn2nc(CC)n3c(cc4occc43)c2=O)cc1 returned F508del corr inactive, MC4R ag barr inactive, MC4R antag cAMP inactive and SMARCA2 act inactive.
`O=C(COc1ccc(Br)cc1CO)Nc1ccc(S(=O)(=O)N2CCCC2)cc1` gave F508del corr inactive, MC4R ag barr inactive, MC4R antag cAMP inactive and SMARCA2 act inactive.
For CC(=O)Oc1ccc(N2C(=O)c3cccc4c([N+](=O)[O-])ccc(c34)C2=O)cc1 the results were F508del corr 32.0, MC4R ag barr inactive, MC4R antag cAMP inactive and SMARCA2 act inactive.
For COc1ccc(S(=O)(=O)Nc2cccc3c2O[C@H](CN(C)Cc2ccccc2)[C@@H](C)CN([C@@H](C)CO)C3=O)cc1 the results were F508del corr inactive.
For Cc1ccc2c(cnn2C(=O)CCCC(=O)NCc2ccc(Cl)cc2)c1 the results were F508del corr inactive, MC4R ag barr 8.6, MC4R antag cAMP inactive and SMARCA2 act inactive.
For COCC(=O)N1CCC(Oc2cccc(C(=O)NCc3ccccn3)c2)CC1 the results were F508del corr inactive, MC4R ag barr inactive, MC4R antag cAMP inactive and SMARCA2 act inactive.
Screening COC(=O)c1cccc(NC(=S)Nc2cc(Cl)ccc2OC)c1 returned F508del corr inactive, MC4R ag barr inactive, MC4R antag cAMP inactive and SMARCA2 act inactive.
COc1ccc2c3c(n(C)c2c1)[C@@H](CO)N(C)CC31CN(S(=O)(=O)c2cccc(F)c2)C1 was read as F508del corr inactive.
